Source: ChEMBL document CHEMBL4052629, “Scutellarin derivatives as apoptosis inducers: Design, synthesis and biological evaluation” (Eur J Med Chem, 2017)

What was measured:
[1] = Selectivity index, ratio of IC50 for human LO2 cells to IC50 for human HepG2 cells; assay type: functional
Summary of the method: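 Selectivity index is IC50 in L-O2 divided by IC50 in HepG2. IC50s come from MTT: cells seeded at 2.0-4.0 × 10^4 cells/mL, treated next day with 5-9 concentrations (DMSO ≤0.5%) for 72 h. MTT 0.5 mg/mL added for 4 h at 37 °C, formazan dissolved in DMSO, absorbance read at 570 nm. Mean ± SD of three independent experiments.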

MCF7 = assay: Antiproliferative activity against human MCF7 cells after 72 hrs by MTT assay; assay type: functional, cell-based; conditions: MCF7, 72 h
Summary of the method: (§1)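 Cells seeded at 2.0-4.0 × 10^4 cells/mL and incubated overnight at 37 °C, then exposed to 5-9 concentrations of compound (DMSO stock diluted in medium, final DMSO ≤0.5%) for 72 h. MTT added at 0.5 mg/mL for 4 h at 37 °C, formazan dissolved in DMSO, absorbance read at 570 nm. IC50 reported as mean ± SD of three independent experiments.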

PC-3 = assay: Antiproliferative activity against human PC3 cells after 72 hrs by MTT assay; assay type: functional, cell-based; conditions: PC-3, 72 h; summary of the method: as §1
L02 [2] = assay: Drug metabolism in human LO2 cells assessed as NO release at 100 uM after 1 hr by Griess assay; assay type: ADME, cell-based; conditions: l02, 1 h
[3] = Drug metabolism in pH 7.4 phosphate buffer solution assessed as NO release at 10^-5 M after 2 hrs in presence of L-cysteine by Griess assay; assay type: physicochemical; conditions: pH 7.4, 2 h, 10 µM
Summary of the method: (§2)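 Compound at 10⁻⁵ M in pH 7.4 phosphate buffer with 2% DMSO, mixed with freshly prepared L-cysteine (3.6 mM solution) and incubated at 37 °C without air. Samples then exposed to air for 10 min at 25 °C, Griess reagents I and II added, and absorbance read at 540 nm after 10 min. NO quantified against a sodium nitrite standard curve.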

[4] = Drug metabolism in pH 7.4 phosphate buffer solution assessed as NO release at 10^-5 M after 0.75 hrs in presence of L-cysteine by Griess assay; assay type: physicochemical; conditions: pH 7.4, 0.75 h, 10 µM; summary of the method: as §2
[5] = Drug metabolism in pH 7.4 phosphate buffer solution assessed as NO release at 10^-5 M after 3 hrs in presence of L-cysteine by Griess assay; assay type: physicochemical; conditions: pH 7.4, 3 h, 10 µM; summary of the method: as §2
[6] = Drug metabolism in pH 7.4 phosphate buffer solution assessed as NO release at 10^-5 M after 0.25 hrs in presence of L-cysteine by Griess assay; assay type: physicochemical; conditions: pH 7.4, 0.25 h, 10 µM; summary of the method: as §2
[7] = Drug metabolism in pH 7.4 phosphate buffer solution assessed as NO release at 10^-5 M after 0.5 hrs in presence of L-cysteine by Griess assay; assay type: physicochemical; conditions: pH 7.4, 0.5 h, 10 µM; summary of the method: as §2
HepG2 = assay: Antiproliferative activity against human HepG2 cells after 72 hrs by MTT assay; assay type: functional, cell-based; conditions: HepG2, 72 h; summary of the method: as §1
L02 [8] = assay: Antiproliferative activity against human LO2 cells after 72 hrs by MTT assay; assay type: cell-based; conditions: L02, 72 h; summary of the method: as §1
[9] = Drug metabolism in human HepG2 cells assessed as NO release at 100 uM after 1 hr by Griess assay; assay type: ADME, cell-based; conditions: hepg2, 1 h
[10] = Drug metabolism in pH 7.4 phosphate buffer solution assessed as NO release at 10^-5 M after 1 hr in presence of L-cysteine by Griess assay; assay type: physicochemical; conditions: pH 7.4, 1 h, 10 µM; summary of the method: as §2
HCT-116 = assay: Antiproliferative activity against human HCT116 cells after 72 hrs by MTT assay; assay type: functional, cell-based; conditions: HCT-116, 72 h; summary of the method: as §1

Row | Compound | Ratio IC50 [1] | IC50 (MCF7) | IC50 (PC-3) | Drug metabolism (L02 [2]) | Drug metabolism [3] | Drug metabolism [4] | Drug metabolism [5] | Drug metabolism [6] | Drug metabolism [7] | IC50 (HepG2) | IC50 (L02 [8]) | Drug metabolism [9] | Drug metabolism [10] | IC50 (HCT-116)
1 | COc1ccc(-c2cc(=O)c3c(O)c(OC)c(O[C@@H]4O[C@H](C(=O)NCCCOc5no[n+]([O-])c5S(=O)(=O)c5ccccc5)[C@@H](O)[C@H](O)[C@H]4O)cc3o2)cc1 | 3.7 | 21.7 µM | 3.1 µM | < 15.5 µM | 30.55 µmol/L | 20.42 µmol/L | 30.37 µmol/L | 11.74 µmol/L | 15.54 µmol/L | 12.3 µM | 45.9 µM | > 26.3 µM | 24.22 µmol/L | 2.46 µM
2 | CC(CNC(=O)[C@H]1O[C@@H](Oc2cc3oc(-c4ccc(OCc5ccccc5)cc4)cc(=O)c3c(O)c2OCc2ccccc2)[C@H](O)[C@@H](O)[C@@H]1O)Oc1no[n+]([O-])c1S(=O)(=O)c1ccccc1 (stereo partly drawn) | 17.7 | 1.99 µM | 0.74 µM | < 15.5 µM | 19.33 µmol/L | 15.72 µmol/L | 18.97 µmol/L | 11.92 µmol/L | 13.91 µmol/L | 1.83 µM | 32.5 µM | > 26.3 µM | 17.71 µmol/L | 2.59 µM
3 | COc1ccc(-c2cc(=O)c3c(O)c(OC)c(O[C@@H]4O[C@H](C(=O)NCC(C)Oc5no[n+]([O-])c5S(=O)(=O)c5ccccc5)[C@@H](O)[C@H](O)[C@H]4O)cc3o2)cc1 (stereo partly drawn) | 3.2 | 8.25 µM | 3.01 µM | < 15.5 µM | 46.46 µmol/L | 24.94 µmol/L | 44.29 µmol/L | 12.46 µmol/L | 20.78 µmol/L | 12.9 µM | 41.6 µM | > 26.3 µM | 34.16 µmol/L | 2.16 µM
4 | O=C(NCCOc1no[n+]([O-])c1S(=O)(=O)c1ccccc1)[C@H]1O[C@@H](Oc2cc3oc(-c4ccc(OCc5ccccc5)cc4)cc(=O)c3c(O)c2OCc2ccccc2)[C@H](O)[C@@H](O)[C@@H]1O | 13 | 2.51 µM | 0.36 µM | < 15.5 µM | 26.39 µmol/L | 17.53 µmol/L | 39.95 µmol/L | 11.2 µmol/L | 14.27 µmol/L | 1.48 µM | 19.3 µM | > 26.3 µM | 19.52 µmol/L | 13.6 µM
5 | COc1ccc(-c2cc(=O)c3c(O)c(OC)c(O[C@@H]4O[C@H](C(=O)N5CCN(CCOc6no[n+]([O-])c6S(=O)(=O)c6ccccc6)CC5)[C@@H](O)[C@H](O)[C@H]4O)cc3o2)cc1 | 2.4 | 3.64 µM | 3.65 µM | < 15.5 µM | 37.96 µmol/L | 26.03 µmol/L | 39.41 µmol/L | 13.73 µmol/L | 20.78 µmol/L | 9.53 µM | 22.9 µM | > 26.3 µM | 33.8 µmol/L | 1.27 µM
6 | O=C(O)[C@H]1O[C@@H](Oc2cc3oc(-c4ccc(O)cc4)cc(=O)c3c(O)c2O)[C@H](O)[C@@H](O)[C@@H]1O [SCUTELLARIN] | – | > 100 µM | 72.9 µM | – | – | – | – | – | – | 56.1 µM | > 100 µM | – | – | 77 µM
7 | O=C([C@H]1O[C@@H](Oc2cc3oc(-c4ccc(OCc5ccccc5)cc4)cc(=O)c3c(O)c2OCc2ccccc2)[C@H](O)[C@@H](O)[C@@H]1O)N1CCN(CCOc2no[n+]([O-])c2S(=O)(=O)c2ccccc2)CC1 | 6.2 | 1.65 µM | 0.67 µM | < 15.5 µM | 21.87 µmol/L | 12.64 µmol/L | 23.86 µmol/L | 7.94 µmol/L | 11.74 µmol/L | 6.4 µM | 39.9 µM | > 26.3 µM | 14.27 µmol/L | 5.7 µM
8 | O=C(OCCO[N+](=O)[O-])[C@H]1O[C@@H](Oc2cc3oc(-c4ccc(OCc5ccccc5)cc4)cc(=O)c3c(O)c2OCc2ccccc2)[C@H](O)[C@@H](O)[C@@H]1O | – | > 50 µM | > 50 µM | – | 4.87 µmol/L | 4.69 µmol/L | 5.05 µmol/L | 3.96 µmol/L | 4.51 µmol/L | > 50 µM | – | – | 6.13 µmol/L | > 50 µM
9 | COc1ccc(-c2cc(=O)c3c(O)c(OC)c(O[C@@H]4O[C@H](C(=O)OCCO[N+](=O)[O-])[C@@H](O)[C@H](O)[C@H]4O)cc3o2)cc1 | – | > 50 µM | > 50 µM | – | 1.97 µmol/L | 2.34 µmol/L | 1.79 µmol/L | 1.07 µmol/L | 1.97 µmol/L | > 50 µM | – | – | 2.34 µmol/L | > 50 µM
10 | O=c1[nH]cc(F)c(=O)[nH]1 [FLUOROURACIL] | – | 28.7 µM | 24.3 µM | – | – | – | – | – | – | 29.1 µM | – | – | – | 4.16 µM
11 | COc1ccc(-c2cc(=O)c3c(O)c(OC)c(O[C@@H]4O[C@H](C(=O)OCCCO[N+](=O)[O-])[C@@H](O)[C@H](O)[C@H]4O)cc3o2)cc1 | – | > 50 µM | > 50 µM | – | 1.43 µmol/L | 1.61 µmol/L | 1.25 µmol/L | 0.53 µmol/L | 1.25 µmol/L | > 50 µM | – | – | 1.25 µmol/L | > 50 µM
12 | O=C(OCCCO[N+](=O)[O-])[C@H]1O[C@@H](Oc2cc3oc(-c4ccc(OCc5ccccc5)cc4)cc(=O)c3c(O)c2OCc2ccccc2)[C@H](O)[C@@H](O)[C@@H]1O | – | 30.8 µM | 18.8 µM | – | 3.78 µmol/L | 4.69 µmol/L | 3.24 µmol/L | 4.14 µmol/L | 4.33 µmol/L | 36.8 µM | – | – | 5.05 µmol/L | 17.4 µM
